Test results as given in ChEMBL document CHEMBL1649372, “Discovery of highly potent agents against influenza A virus” (Eur J Med Chem, 2011).
The source made the active and inactive calls. The calls are words filed in the database; no cut-off is given here.

Test system: Influenza A virus
Assay: Antiviral activity against amantadine-sensitive Influenza A virus A/Hong Kong/8/68 (H3N2) infected in MDCK cells assessed as host cell survival after 72 hrs by CCK8 method
Format: functional, organism-based
Procedure, shortened: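 Compounds added with TPCK and 0.3% BSA and preincubated 30 min at 37 °C. Cells then infected with about 0.01 MOI A/Hong Kong/8/68 (H3N2) and incubated 72 h at 37 °C in 5% CO2. CCK-8 reagent then added to read host cell survival.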

Row | Structure (SMILES) | IC50 [µM]
1 | C[C@@H]1[C@H]2C[C@@H](C[C@H]1NC1CCCCC1)C2(C)C | 43.7
2 | Cc1ccc(/C=N/[C@@H]2C[C@@H]3C[C@H]([C@H]2C)C3(C)C)cc1 | 13.9
3 | C[C@@H]1[C@H]2C[C@@H](C[C@H]1NCc1ccc(F)cc1)C2(C)C | > 200
4 | C[C@@H]1[C@H]2C[C@@H](C[C@H]1/N=C/c1ccc(F)cc1)C2(C)C | 16.3
5 | CC(C)N[C@@H]1C[C@@H]2C[C@H]([C@H]1C)C2(C)C | > 200
6 | C[C@@H]1[C@H]2C[C@@H](C[C@H]1NCC1CC1)C2(C)C | 28.5
7 | C[C@@H]1[C@H]2C[C@@H](C[C@H]1NCc1ccc(O)cc1)C2(C)C | > 200
8 | C[C@@H]1[C@H]2C[C@@H](C[C@H]1/N=C/c1ccc(O)cc1)C2(C)C | 0.088
9 | C[C@@H]1[C@H]2C[C@@H](C[C@H]1/N=C/c1ccccc1)C2(C)C | 7.78
10 | CCN[C@@H]1C[C@@H]2C[C@H]([C@H]1C)C2(C)C | > 200
11 | C[C@@H]1[C@H]2C[C@@H](C[C@H]1/N=C/c1ccccc1O)C2(C)C | 20.3
12 | C[C@@H]1[C@H]2C[C@@H](C[C@H]1/N=C/c1cccc(O)c1)C2(C)C | 5.99
13 | C[C@@H]1[C@H]2C[C@@H](C[C@H]1/N=C/c1ccc(N(C)C)cc1)C2(C)C | 38.4
14 | CN[C@@H]1C[C@@H]2C[C@H]([C@H]1C)C2(C)C | 23.5
15 | NC12CC3CC(CC(C3)C1)C2 [AMANTADINE] | 21.1

Test system: Influenza A virus
Assay: Antiviral activity against amantadine-sensitive Influenza A virus A/Hong Kong/8/68 (H3N2) infected in MDCK cells at 0.01 to 10 uM after 2 to 3 days by crystal violet staining by plaque reduction assay
Format: functional, organism-based
Procedure, shortened: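 MDCK monolayer infected with 0.01 MOI A/Hong Kong/8/68 for 1 h at 37 °C. Inoculum removed and cells washed twice with PBS, then overlaid with 1% agar DMEM containing test agent. Plaque formation scored.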

Row | Structure (SMILES) | Activity
16 | C[C@@H]1[C@H]2C[C@@H](C[C@H]1/N=C/c1ccc(O)cc1)C2(C)C | Active

Test system: Influenza A virus
Assay: Ratio of compound IC50 to amantadine IC50 for Influenza A virus A/Hong Kong/8/68 (H3N2)
Format: functional

Row | Structure (SMILES) | Ratio IC50
17 | C[C@@H]1[C@H]2C[C@@H](C[C@H]1/N=C/c1ccc(O)cc1)C2(C)C | 240
